Assay results published in ChEMBL document CHEMBL5724801, “EUbOPEN Chemogenomics Library - Multiplex” (2024).
Several values for one entry are separate records, joined by “and”; a condition that tells them apart may be missing. Identical values can stand only once.

Test system: U2OS
Assay: Multiplex assay against U2OS
Type: toxicity, cell-based
Conditions: human
In short: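 Live cells were stained at seeding with Hoechst33342, BioTracker Green Microtubule Cytoskeleton Dye, MitoTracker Red and Annexin V Alexa Fluor 680, then imaged on a CQ1 microscope at 37°C and 5% CO2 after compound addition. CellPathfinder machine-learning gating split cells into Hoechst high-intensity objects or normal cells. Normal cells were split into healthy, pyknosed or fragmented nuclei, and pyknosed cells into mitotic or apoptotic. Tubulin, mitochondrial-mass and membrane-permeability phenotypes are per cents of healthy-nucleus cells.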

[1] = 12 h, 1 µM, compound concentration 1 uM
[2] = 12 h, 10 µM, compound concentration 10 uM
[3] = 24 h, 1 µM, compound concentration 1 uM
[4] = 24 h, 10 µM, compound concentration 10 uM
[5] = 48 h, 1 µM, compound concentration 1 uM
[6] = 48 h, 10 µM, compound concentration 10 uM

O=C1c2c(Br)c(Br)c(Br)c(Br)c2C(=O)N1c1ncc[nH]1
Population Apoptotic (%) [1]: 34.38% and 22.22% | Population Fragmented Nuclei (%) [1]: 2.78% and 4.62% | Population Healthy Nuclei (%) [1]: 88.33% and 79.77% | Population Hoechst High Intensity Objects (%) [1]: 0% | Population Membrane Permeable-Phenotype (%) [1]: 2.52% and 6.52% | Population Mitochondria Different-Phenotype (%) [1]: 0.94% and 6.52% | Population Mitotic Cells (%) [1]: 65.62% and 77.78% | Population Normal (%) [1]: 100% | Population Pyknosed Nuclei (%) [1]: 8.89% and 15.61% | Population Tubulin-Different-Phenotype (%) [1]: 1.26% and 0.72% | Total Cell Count [1]: 360 and 173 | Population Apoptotic (%) [2]: 30.95% and 44.44% | Population Fragmented Nuclei (%) [2]: 1.83% and 1.43% | Population Healthy Nuclei (%) [2]: 88.58% and 85.71% | Population Hoechst High Intensity Objects (%) [2]: 0% | Population Membrane Permeable-Phenotype (%) [2]: 0.77% and 1.67% | Population Mitochondria Different-Phenotype (%) [2]: 0% and 5% | Population Mitotic Cells (%) [2]: 69.05% and 55.56% | Population Normal (%) [2]: 100% | Population Pyknosed Nuclei (%) [2]: 9.59% and 12.86% | Population Tubulin-Different-Phenotype (%) [2]: 0.77% and 0.83% | Population Apoptotic (%) [3]: 47.37% and 28.12% | Population Fragmented Nuclei (%) [3]: 1.69% and 4.85% | Population Healthy Nuclei (%) [3]: 90.27% and 81.06% | Population Hoechst High Intensity Objects (%) [3]: 0.21% and 0% | Population Membrane Permeable-Phenotype (%) [3]: 1.17% and 4.35% | Population Mitochondria Different-Phenotype (%) [3]: 0.47% and 3.8% | Population Mitotic Cells (%) [3]: 52.63% and 71.88% | Population Normal (%) [3]: 99.79% and 100% | Population Pyknosed Nuclei (%) [3]: 8.03% and 14.1% | Population Tubulin-Different-Phenotype (%) [3]: 1.41% and 1.63% | Total Cell Count [3]: 474 and 227 | Population Apoptotic (%) [4]: 43.1% and 37.93% | Population Fragmented Nuclei (%) [4]: 1.95% and 1.6% | Population Healthy Nuclei (%) [4]: 88.62% and 82.89% | Population Hoechst High Intensity Objects (%) [4]: 0% | Population Membrane Permeable-Phenotype (%) [4]: 0.73% and 3.87% | Population Mitochondria Different-Phenotype (%) [4]: 0% and 3.87% | Population Mitotic Cells (%) [4]: 56.9% and 62.07% | Population Normal (%) [4]: 100% | Population Pyknosed Nuclei (%) [4]: 9.43% and 15.51% | Population Tubulin-Different-Phenotype (%) [4]: 0% and 0.65% | Population Apoptotic (%) [5]: 46.91% and 35.59% | Population Fragmented Nuclei (%) [5]: 2.45% and 2.79% | Population Healthy Nuclei (%) [5]: 88.91% and 82.23% | Population Hoechst High Intensity Objects (%) [5]: 0% | Population Membrane Permeable-Phenotype (%) [5]: 1.56% and 1.23% | Population Mitochondria Different-Phenotype (%) [5]: 0.24% and 3.09% | Population Mitotic Cells (%) [5]: 53.09% and 64.41% | Population Normal (%) [5]: 100% | Population Pyknosed Nuclei (%) [5]: 8.64% and 14.97% | Population Tubulin-Different-Phenotype (%) [5]: 0.84% and 0.31% | Total Cell Count [5]: 938 and 394 | Population Apoptotic (%) [6]: 50.54% and 55.88% | Population Fragmented Nuclei (%) [6]: 4.81% and 1.63% | Population Healthy Nuclei (%) [6]: 86.74% and 87.25% | Population Hoechst High Intensity Objects (%) [6]: 0% | Population Membrane Permeable-Phenotype (%) [6]: 0.31% and 3.37% | Population Mitochondria Different-Phenotype (%) [6]: 0% and 1.12% | Population Mitotic Cells (%) [6]: 49.46% and 44.12% | Population Normal (%) [6]: 100% | Population Pyknosed Nuclei (%) [6]: 8.45% and 11.11% | Population Tubulin-Different-Phenotype (%) [6]: 0.31% and 1.87%

Cc1onc(-c2ccccc2Cl)c1C(=O)N(C)c1ccc(Cl)cc1
Population Apoptotic (%) [1]: 82% and 78% | Population Fragmented Nuclei (%) [1]: 26% and 10% | Population Healthy Nuclei (%) [1]: 67% and 79% | Population Hoechst High Intensity Objects (%) [1]: 0% and 1% | Population Membrane Permeable-Phenotype (%) [1]: 3% and 4% | Population Mitochondria Different-Phenotype (%) [1]: 2% and 1% | Population Mitotic Cells (%) [1]: 17% and 21% | Population Normal (%) [1]: 99% and 98% | Population Pyknosed Nuclei (%) [1]: 6% and 10% | Population Tubulin-Different-Phenotype (%) [1]: 1% and 3% | Total Cell Count [1]: 277 and 136 | Population Apoptotic (%) [2]: 79% and 77% | Population Fragmented Nuclei (%) [2]: 28% and 24% | Population Healthy Nuclei (%) [2]: 58% and 56% | Population Hoechst High Intensity Objects (%) [2]: 4% and 0% | Population Membrane Permeable-Phenotype (%) [2]: 12% and 7% | Population Mitochondria Different-Phenotype (%) [2]: 5% and 6% | Population Mitotic Cells (%) [2]: 20% and 22% | Population Normal (%) [2]: 95% and 99% | Population Pyknosed Nuclei (%) [2]: 12% and 19% | Population Tubulin-Different-Phenotype (%) [2]: 5% and 4% | Total Cell Count [2]: 244 and 113 | Population Apoptotic (%) [3]: 100% and 83% | Population Fragmented Nuclei (%) [3]: 23% and 11% | Population Healthy Nuclei (%) [3]: 70% and 81% | Population Hoechst High Intensity Objects (%) [3]: 0% and 1% | Population Membrane Permeable-Phenotype (%) [3]: 2% and 4% | Population Mitochondria Different-Phenotype (%) [3]: 2% and 5% | Population Mitotic Cells (%) [3]: 0% and 16% | Population Normal (%) [3]: 99% and 98% | Population Pyknosed Nuclei (%) [3]: 5% and 7% | Population Tubulin-Different-Phenotype (%) [3]: 0% and 2% | Total Cell Count [3]: 328 and 168 | Population Apoptotic (%) [4]: 72% and 64% | Population Fragmented Nuclei (%) [4]: 26% and 20% | Population Healthy Nuclei (%) [4]: 62% and 66% | Population Hoechst High Intensity Objects (%) [4]: 3% | Population Membrane Permeable-Phenotype (%) [4]: 11% and 8% | Population Mitochondria Different-Phenotype (%) [4]: 6% and 7% | Population Mitotic Cells (%) [4]: 27% and 35% | Population Normal (%) [4]: 96% | Population Pyknosed Nuclei (%) [4]: 11% and 13% | Population Tubulin-Different-Phenotype (%) [4]: 4% and 7% | Total Cell Count [4]: 299 and 129 | Population Apoptotic (%) [5]: 87% and 89% | Population Fragmented Nuclei (%) [5]: 16% and 12% | Population Healthy Nuclei (%) [5]: 75% | Population Hoechst High Intensity Objects (%) [5]: 2% and 1% | Population Membrane Permeable-Phenotype (%) [5]: 4% and 1% | Population Mitochondria Different-Phenotype (%) [5]: 3% and 2% | Population Mitotic Cells (%) [5]: 12% and 10% | Population Normal (%) [5]: 97% and 98% | Population Pyknosed Nuclei (%) [5]: 7% and 11% | Population Tubulin-Different-Phenotype (%) [5]: 2% and 1% | Total Cell Count [5]: 450 and 252 | Population Apoptotic (%) [6]: 69% and 90% | Population Fragmented Nuclei (%) [6]: 22% and 23% | Population Healthy Nuclei (%) [6]: 67% and 65% | Population Hoechst High Intensity Objects (%) [6]: 3% and 2% | Population Membrane Permeable-Phenotype (%) [6]: 10% and 9% | Population Mitochondria Different-Phenotype (%) [6]: 5% | Population Mitotic Cells (%) [6]: 30% and 10% | Population Normal (%) [6]: 96% and 97% | Population Pyknosed Nuclei (%) [6]: 9% and 11% | Population Tubulin-Different-Phenotype (%) [6]: 4% and 3% | Total Cell Count [6]: 413 and 182
